Measurements taken from ChEMBL document CHEMBL4177768, “Synthesis and Biological Evaluation of Derivatives of Indoline as Highly Potent Antioxidant and Anti-inflammatory Agents” (J Med Chem, 2018).
Activity calls are given as the source filed them. No cut-off for these calls is given here.

Tests used:
[1] = system: Mus musculus; assay: Antiinflammatory activity in Balb/C mouse assessed as reduction in LPS-induced IL6 production in spleen at 1 umol/kg, sc administered LPS 15 mins post compound treatment measured after 4 hrs by ELISA; assay type: functional, organism-based
Method in brief: (§1)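 Male Balb/C mice, 7-8 weeks old, given compound sc (0.1, 1 or 10 µmoles/kg) or saline. LPS 10 mg/kg was given ip 15 min later, and mice were killed 4 h after that. Spleens were homogenized in PBS with protease inhibitor and centrifuged at 14,000 g, 4 °C. Cytokines in plasma and tissue supernatants were measured by ELISA, with protein by BCA. Dexamethasone 5.6 µmoles/kg was the reference. n = 8-10 mice per treatment.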

[2] = Cytotoxicity against mouse RAW264.7 cells assessed as cell viability at 10^-11 M after 24 hrs by MTT assay relative to control; assay type: cell-based; conditions: read-out: Activity
Method in brief: (§2)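 RAW 264.7 cells, seeded at 1×10^4 cells/mL and incubated 24 h, were exposed to compound from 1 pM to 100 nM. Viability was read by MTT (final 0.5 mg/mL, 1 h at 37 °C), with formazan dissolved in DMSO and OD at 570 nm. Results are compared with medium-only cells.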

[3] = system: Mus musculus; assay: Antiinflammatory activity in Balb/C mouse assessed as reduction in LPS-induced IL6 production in liver at 0.1 to 10 umol/kg, sc administered LPS 15 mins post compound treatment measured after 4 hrs by ELISA; assay type: functional, organism-based
[4] = system: RAW264.7; assay: Antiinflammatory activity in mouse RAW264.7 cells assessed as reduction in LPS-induced TNF-alpha production at 1 pM to 100 nM incubated for 2 hrs prior to LPS challenge measured after 8 hrs by ELISA; assay type: functional, cell-based
Method in brief: (§3)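 RAW 264.7 macrophages were plated at 1×10^5 per well, grown overnight and washed with PBS. Compounds in water (final 1 pM-100 nM, medium with 2% FCS) were added 2 h at 37 °C before E. coli 0111:B4 LPS, 2.5 µg/mL. TNF-α was sampled at 8 h; IL-6 and nitrite (Griess) at 24 h. ELISA was used for cytokines. Values are % of the LPS + medium value in each experiment. Budesonide was the reference. 2-3 experiments, 6 wells per concentration.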

[5] = system: RAW264.7; assay: Antiinflammatory activity in mouse RAW264.7 cells assessed as reduction in LPS-induced IL6 production at 1 pM to 100 nM incubated for 2 hrs prior to LPS challenge measured after 24 hrs by ELISA; assay type: functional, cell-based; method in brief: as §3
[6] = system: RAW264.7; assay: Antiinflammatory activity in mouse RAW264.7 cells assessed as reduction in LPS-induced nitric oxide production at 1 pM to 100 nM incubated for 2 hrs prior to LPS challenge measured after 24 hrs by Griess assay; assay type: functional, cell-based; method in brief: as §3
[7] = system: Mus musculus; assay: Antiinflammatory activity in Balb/C mouse assessed as reduction in LPS-induced TNF-alpha production in spleen at 1 umol/kg, sc administered LPS 15 mins post compound treatment measured after 4 hrs by ELISA; assay type: functional, organism-based; method in brief: as §1
[8] = Cytotoxicity against mouse RAW264.7 cells assessed as cell viability at 10^-7 M after 24 hrs by MTT assay relative to control; assay type: cell-based; conditions: read-out: Activity; method in brief: as §2
[9] = system: Mus musculus; assay: Antiinflammatory activity in Balb/C mouse assessed as reduction in LPS-induced IL6 production in brain at 0.1 to 10 umol/kg, sc administered LPS 15 mins post compound treatment measured after 4 hrs by ELISA; assay type: functional, organism-based
[10] = Cytotoxicity against mouse RAW264.7 cells assessed as cell viability at 10^-8 M after 24 hrs by MTT assay relative to control; assay type: cell-based; conditions: read-out: Activity; method in brief: as §2
[11] = Cytotoxicity against mouse RAW264.7 cells assessed as cell viability at 10^-9 M after 24 hrs by MTT assay relative to control; assay type: cell-based; conditions: read-out: Activity; method in brief: as §2
[12] = Cytotoxicity against mouse RAW264.7 cells assessed as cell viability at 10^-12 M after 24 hrs by MTT assay relative to control; assay type: cell-based; conditions: read-out: Activity; method in brief: as §2
[13] = Cytotoxicity against mouse RAW264.7 cells assessed as cell viability at 10^-10 M after 24 hrs by MTT assay relative to control; assay type: cell-based; conditions: read-out: Activity; method in brief: as §2
[14] = system: RAW264.7; assay: Antiinflammatory activity in mouse RAW264.7 cells assessed as reduction in LPS-induced nitric oxide production at 100 pM incubated for 2 hrs prior to LPS challenge measured after 24 hrs by Griess assay; assay type: functional; design: scale not given: the % may be the effect or the level left; method in brief: as §3
[15] = system: RAW264.7; assay: Antiinflammatory activity in mouse RAW264.7 cells assessed as reduction in LPS-induced IL-6 production at 100 pM incubated for 2 hrs prior to LPS challenge measured after 24 hrs by ELISA; assay type: functional; design: scale not given: the % may be the effect or the level left; method in brief: as §3
[16] = system: Mus musculus; assay: Antiinflammatory activity in Balb/C mouse assessed as reduction in LPS-induced IL6 production in plasma at 1 umol/kg, sc administered LPS 15 mins post compound treatment measured after 4 hrs by ELISA; assay type: functional, organism-based; method in brief: as §1
[17] = system: RAW264.7; assay: Cytoprotective activity against H2O2-induced oxidative stress in mouse RAW264.7 cells assessed as cell viability at 1 pM incubated for 2 hrs prior to H2O2 addition measured after 24 hrs by MTT assay (reference value: 68 to 72.8%); assay type: functional; conditions: read-out: Activity
[18] = system: RAW264.7; assay: Antiinflammatory activity in mouse RAW264.7 cells assessed as reduction in LPS-induced TNF-alpha production at 100 pM incubated for 2 hrs prior to LPS challenge measured after 8 hrs by ELISA; assay type: functional; design: scale not given: the % may be the effect or the level left; method in brief: as §3
[19] = system: Mus musculus; assay: Antiinflammatory activity in Balb/C mouse assessed as reduction in LPS-induced TNF-alpha production in plasma at 1 umol/kg, sc administered LPS 15 mins post compound treatment measured after 4 hrs by ELISA; assay type: functional, organism-based; method in brief: as §1
[20] = system: RAW264.7; assay: Cytoprotective activity against H2O2-induced oxidative stress in mouse RAW264.7 cells assessed as decrease in LDH release at 1 pM incubated for 2 hrs prior to H2O2 addition by colorimetric assay relative to control; assay type: functional; design: scale not given: the % may be the effect or the level left
Method in brief: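 RAW 264.7 cells were seeded and pretreated with compound before H2O2 100 µM, in serum-free medium. Collected medium was centrifuged and incubated with reaction mix 30 min at room temperature. LDH was measured as NADH formation by colorimetric read at 490 nm. n = 8-10 replicates per concentration.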

[21] = system: RAW264.7; assay: Cytoprotective activity against H2O2-induced oxidative stress in mouse RAW264.7 cells assessed as decrease in caspase-3 activity at 1 pM incubated for 4 hrs prior to H2O2 addition measured after 90 mins by caspase-GloR reagent-based luminescence assay relative to control; assay type: functional; design: scale not given: the % may be the effect or the level left
Method in brief: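 RAW 264.7 macrophages were pretreated with compound (1 pM or 1 nM) 4 h before H2O2 100 µM. Medium was replaced with fresh DMEM after 90 min and plates were incubated overnight. Caspase-Glo 3/7 reagent was added and luminescence read after 30 min at room temperature. Mean ± SD, 4-6 replicates.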

[22] = system: RAW264.7; assay: Cytoprotective activity against H2O2-induced oxidative stress in mouse RAW264.7 cells assessed as decrease in LDH release at 1 pM incubated for 2 hrs prior to H2O2 addition by colorimetric assay relative to control; design: scale not given: the % may be the effect or the level left
[23] = system: RAW264.7; assay: Cytoprotective activity against H2O2-induced oxidative stress in mouse RAW264.7 cells assessed as cell viability at 10 nM incubated for 2 hrs prior to H2O2 addition measured after 24 hrs by MTT assay (reference value: 68 to 72.8%); assay type: functional; conditions: read-out: Activity

In the case of `COc1ccc2c(c1)CCN2CCCO.Cl`, the Activity [1] is reported as “Active”, the viability at 24 h, 1e-05 µM [2] is reported as 93.4% and the Activity [3] is reported as “Active”. For the same compound, the Activity [4] was “Active”, the Activity [5] was “Active” and the Activity [6] was “Active”. The Activity [7] was “Active”, the viability at 24 h, 0.1 µM [8] was 91.9% and the Activity [9] was “Active”. The viability at 24 h, 0.01 µM [10] was 91.4%, the viability at 24 h, 0.001 µM [11] was 95.3% and the viability at 24 h, 1e-06 µM [12] was 91.9%. It also gave a viability at 24 h, 0.0001 µM [13] of 93.9%, an Activity [14] of 50% and an Activity [15] of 50%. The Activity [16] was “Active”, the viability at 1 pM [17] was 95.6% and the Activity [18] was 50%. The Activity [19] was “Active”.

For `COC(=O)CCN1CCc2cc(OC)ccc21.Cl`, the Activity [20] was 16%, the Activity [6] was “Active” and the Activity [21] was 60%. For the same compound, the Activity [22] was 16% and the viability at 1 pM [17] was 91%.

Work on `c1ccc2c(c1)CCN2` [INDOLINE] yielded a viability at 0.01 µM [23] of 90.4%.
